Results on 30 molecules are retold here after ChEMBL document CHEMBL1148432, “PDE2 inhibition by the PI3 kinase inhibitor LY294002 and analogues” (Bioorg Med Chem Lett, 2004).

The structures appear in SMILES notation. pIC50: −log10 of the molar value.

In one test the target is T1, cGMP-dependent 3',5'-cyclic phosphodiesterase (Homo sapiens, UniProt O00408). Nature of the test: Inhibition of human platelet phosphodiesterase 2. The gist of the method: (§1)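 PDE2 was purified from human platelet lysate by anion-exchange chromatography. The enzyme was premixed in HEPES buffer with cGMP and inhibitor or DMSO for 90 s at 37 °C, then started with cAMP substrate. The reaction was stopped after 5 min by heating at 100 °C for 3 min. AMP was measured by reverse-phase HPLC at 254 nm against standards and expressed as % of DMSO control (mean ± SE, n ≥ 3).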
T1 sequence (O00408 whole entry): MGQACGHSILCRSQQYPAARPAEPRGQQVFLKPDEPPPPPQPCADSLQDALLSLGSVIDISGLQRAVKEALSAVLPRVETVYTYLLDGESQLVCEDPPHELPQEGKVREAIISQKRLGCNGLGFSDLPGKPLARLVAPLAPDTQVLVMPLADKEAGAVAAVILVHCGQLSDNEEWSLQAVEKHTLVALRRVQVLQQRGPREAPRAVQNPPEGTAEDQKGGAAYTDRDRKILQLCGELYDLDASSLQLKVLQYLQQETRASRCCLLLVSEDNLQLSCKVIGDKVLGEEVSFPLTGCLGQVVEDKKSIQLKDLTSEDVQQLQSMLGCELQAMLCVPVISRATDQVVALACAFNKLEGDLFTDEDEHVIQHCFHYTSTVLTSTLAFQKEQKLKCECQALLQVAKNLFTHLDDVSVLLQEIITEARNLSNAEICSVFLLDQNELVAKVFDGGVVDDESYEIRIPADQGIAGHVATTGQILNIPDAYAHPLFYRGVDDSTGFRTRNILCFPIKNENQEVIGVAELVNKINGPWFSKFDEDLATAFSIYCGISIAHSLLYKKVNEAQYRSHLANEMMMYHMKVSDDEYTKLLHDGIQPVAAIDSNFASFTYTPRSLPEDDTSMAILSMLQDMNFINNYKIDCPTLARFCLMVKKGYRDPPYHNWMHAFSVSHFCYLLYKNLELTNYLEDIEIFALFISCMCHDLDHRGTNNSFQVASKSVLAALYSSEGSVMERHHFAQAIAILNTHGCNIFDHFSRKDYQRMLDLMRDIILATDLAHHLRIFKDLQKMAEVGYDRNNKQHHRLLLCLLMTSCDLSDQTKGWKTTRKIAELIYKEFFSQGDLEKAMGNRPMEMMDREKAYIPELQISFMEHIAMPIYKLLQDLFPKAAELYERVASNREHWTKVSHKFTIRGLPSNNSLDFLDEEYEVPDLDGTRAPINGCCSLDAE
Consider `O=c1cc(N2CCOCC2)oc2c(-c3ccccc3)cccc12` [LY-294002], for which the pIC50 (commonly the IC50 on a negative log10 scale, so that one unit is a factor of ten) was 4.40. On the same count and under the same terms, the same measure for `COc1cc(-c2cccc(Cl)c2)c2oc(N3CCOCC3)cc(=O)c2c1`: 5.05; for `CCCCCC[C@@H]([C@@H](C)O)n1cnc2c(N)ncnc21` [EHNA]: 5.30. The same measure, in the same setting: the same measure for `O=c1cc(N2CCOCC2)oc2c(C#Cc3ccccc3)cccc12`: 5.22.

A further test concerns the target Phosphodiesterase 3 (Homo sapiens, UniProt Q14432+Q13370). Put plainly: Inhibition of human platelet phosphodiesterase 3. The procedure, abridged: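 PDE3 was separated from PDE2 in human platelet lysate by anion-exchange chromatography. It was assayed under conditions optimal for that isozyme, with the AMP product quantified by reverse-phase HPLC.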
Turning to `O=c1cc(N2CCOCC2)oc2c(-c3ccccc3)cccc12` [LY-294002], the IC50 – broadly, the concentration at which inhibition is half-maximal – amounted to 100 µM.

A further test deals with T1, cGMP-dependent 3',5'-cyclic phosphodiesterase. Nature of the test: Inhibitory activity against human platelet phosphodiesterase 2 at 50 uM expressed as percent basal value. The procedure, abridged:
as §1
`Cc1c(C#Cc2ccccc2)ccc2c(=O)cc(N3CCOCC3)oc12` gave a Remaining activity (% of control) of 44%. Still for that read-out and setting: for `O=c1cc(N2CCOCC2)oc2c(-c3ccc(Oc4ccccc4)cc3)cccc12` the value was 75%; for `O=c1cc(N2CCOCC2)oc2c(OCc3ccccc3)cccc12`, 40%; for `O=c1cc(N2CCOCC2)oc2cc(-c3ccccc3)ccc12`, 9%. Still for that read-out and setting: the same measure for `O=c1cc(N2CCOCC2)oc2c(-c3ccc(F)cc3)cccc12`: 43%. As to `O=c1cc(N2CCOCC2)oc2c(-c3ccccc3C(F)(F)F)cccc12`, the Remaining activity (% of control) worked out at 43%. Same read-out and setting: for `O=c1cc(N2CCOCC2)oc2c(-c3ccccc3)cccc12` [LY-294002] the value was 54%; for `O=c1cc(N2CCOCC2)oc2c(-c3ccccc3)cc(O)cc12`, 69%.

Turning to `COc1cc(-c2cccc(Cl)c2)c2oc(N3CCOCC3)cc(=O)c2c1`, the Remaining activity (% of control) stood at 87%. Same read-out and setting: the same measure for `CCc1cc(-c2ccccc2)c2oc(N3CCOCC3)cc(=O)c2c1`: 47%. The same measure, in the same setting: for `COc1cc(-c2ccccc2)c2oc(N3CCOCC3)cc(=O)c2c1` the value was 75%; for `Cc1c(OCc2ccccc2)ccc2c(=O)cc(N3CCOCC3)oc12`, 38%; for `COc1ccccc1-c1cccc2c(=O)cc(N3CCOCC3)oc12`, 47%.

As to `O=c1cc(N2CCOCC2)oc2cc(OCc3cccnc3)ccc12`, the Remaining activity (% of control) was found to be 22%. The same measure, in the same setting: the same measure for `O=c1cc(N2CCOCC2)oc2c(OCc3cccnc3)cccc12`: 35%; for `COc1ccc2oc(N3CCOCC3)cc(=O)c2c1`: 38%; for `O=c1cc(N2CCOCC2)oc2c(CCc3ccccc3)cccc12`: 43%. Same read-out and setting: the same measure for `Cc1c(OCc2cccnc2)ccc2c(=O)cc(N3CCOCC3)oc12`: 35%. Molecule `O=c1cc(N2CCOCC2)oc2c(-c3ccccc3Cl)cccc12` returned a Remaining activity (% of control) of 62%.

For `Cc1c(-c2ccccc2)ccc2c(=O)cc(N3CCOCC3)oc12`, the Remaining activity (% of control) stood at 31%. Same read-out and setting: the same measure for `O=c1cc(N2CCOCC2)oc2c(O)cccc12`: 19%. On the same count and under the same terms, for `O=c1cc(N2CCOCC2)oc2cc(OCc3ccccc3)ccc12` the value was 12%. On the same count and under the same terms, for `COc1cccc2c(=O)cc(N3CCOCC3)oc12` the value was 20%; for `Cc1ccccc1-c1cccc2c(=O)cc(N3CCOCC3)oc12`, 47%. `O=c1cc(N2CCOCC2)oc2cc(C#Cc3ccccc3)ccc12`: the Remaining activity (% of control) is 92%. On the same count and under the same terms, for `COc1cc(-c2ccc(Cl)cc2)c2oc(N3CCOCC3)cc(=O)c2c1` the value was 67%; for `O=c1cc(N2CCOCC2)oc2c(C#Cc3ccccc3)cccc12`, 93%. Still for that read-out and setting: for `COc1cc(-c2ccccc2Cl)c2oc(N3CCOCC3)cc(=O)c2c1` the value was 78%. `Cc1cc(-c2ccccc2)c2oc(N3CCOCC3)cc(=O)c2c1` returned a Remaining activity (% of control) of 60%.
